Activity calls are given as the source filed them. No cut-off for these calls is given here.
Experiments:
[1] = tested on: Mus musculus; assay: Down regulation of 4E-BP1 phosphorylation at Thr37/46 residues in human T47D cells xenografted in BALB/c nude mouse administered via oral gavage after 3 weeks by hematoxylin and eosine staining based light microscopic assay; assay type: functional, cell-based
Method in brief: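 Tumours from the oral 3-week T-47D xenograft study were formalin-fixed, paraffin-embedded and cut into 5 μm sections. Sections were deparaffinized, rehydrated and incubated overnight at 4 °C with phospho-specific primary antibody at 1:100. Biotin secondary was applied for 1 h at room temperature, then ABC-peroxidase/DAB with hematoxylin counterstain. Sections were viewed by light microscopy.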

[2] = organism: Homo sapiens; assay: Inhibition of mTORC1 in human MCF7 cells assessed as reduction in S6 phosphorylation at Ser 240/244 residues at 0.25 to 0.5 uM by Western blot analysis; assay type: cell-based
Method in brief: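 Cells treated with the indicated concentrations, then whole-cell lysates immunoblotted. mTORC1 activity read as S6 and 4E-BP1 phosphorylation; mTORC2 activity read as AKT Ser473 phosphorylation. Blocking in 5% skim milk, primary antibodies at 4 °C overnight, peroxidase-conjugated secondary, ECL detection.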

[3] = tested on: OVCAR-5; assay: Growth inhibition of human OVCAR5 cells after 72 hrs by CCK8 assay; assay type: functional, cell-based; settings: OVCAR-5, 72 h
Method in brief: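 Cells were seeded at 2000–3000 per well and grown 24 h in serum-containing medium. They were then exposed to serially diluted compound for 72 h at 37 °C, 5% CO2. CCK8 reagent was added for 1–4 h and absorbance read at 450 nm. Inhibition = (AC − AS)/(AC − Ab) × 100%. IC50 is the average of at least three independent determinations.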

IC50 [3]: 2.83 µM
SMILES: N#CCN1CCC(n2c(=O)cnc3cnc4ccc(-c5ccc(N)nc5)cc4c32)CC1
Activity [1]: Dose-dependent effect | inhibition [2]: Active
